Here are results for 1 molecule from ChEMBL document CHEMBL4354876, “A Selective Modulator of Peroxisome Proliferator-Activated Receptor γ with an Unprecedented Binding Mode” (J Med Chem, 2020).

The nature of series [1]: Partial agonist activity at recombinant PPARgamma LBD/N-terminal GFP-fused RXRalpha mutant LBD (unknown origin) assessed as increase in biotinylated-CBP peptide recruitment measured after 2 hrs by HTRF assay. Also on record: species or system Homo sapiens. An outline of the steps:
(§1)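 Cell-free HTRF assay of coactivator peptide recruitment (CBP or SRC-1) to the recombinant PPARγ:RXRα heterodimer.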
For orientation: In TR-FRET formats the signal depends on donor and acceptor labels being close together.

Series [2] in a line: Partial agonist activity at recombinant PPARgamma LBD/N-terminal GFP-fused RXRalpha mutant LBD (unknown origin) assessed as increase in biotinylated-SRC1 peptide recruitment measured after 2 hrs by HTRF assay. Also on record: species or system Homo sapiens. An outline of the steps:
as §1

In series [3] the target is T1, Peroxisome proliferator-activated receptor gamma (Homo sapiens) (UniProt P37231).
T1 sequence (whole entry): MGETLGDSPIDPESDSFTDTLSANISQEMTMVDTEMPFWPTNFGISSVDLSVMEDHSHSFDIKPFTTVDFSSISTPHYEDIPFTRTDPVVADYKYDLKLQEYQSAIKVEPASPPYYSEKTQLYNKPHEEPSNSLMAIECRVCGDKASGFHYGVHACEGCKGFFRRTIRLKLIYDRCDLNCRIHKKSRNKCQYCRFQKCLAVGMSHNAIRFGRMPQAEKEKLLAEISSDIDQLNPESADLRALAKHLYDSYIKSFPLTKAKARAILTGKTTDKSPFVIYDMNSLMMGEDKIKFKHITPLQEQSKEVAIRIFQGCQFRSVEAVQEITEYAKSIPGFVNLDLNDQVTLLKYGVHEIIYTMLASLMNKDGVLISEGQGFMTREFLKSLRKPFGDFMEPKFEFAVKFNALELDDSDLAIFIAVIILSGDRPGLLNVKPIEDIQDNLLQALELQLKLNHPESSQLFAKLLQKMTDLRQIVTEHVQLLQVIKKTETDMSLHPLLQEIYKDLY
Description: Selective modulation of PPARgamma in human HepG2 cells assessed as induction of adiponectin mRNA expression at 1 uM measured after 12 hrs by qPCR analysis. Type of series: cell-based. An outline of the steps: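 HepG2 cells were incubated with test compound at 1 µM. mRNA of the PPARγ target genes adiponectin and ANGPTL4 was quantified. Mean±S.E.M., n≥3.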

A further series relates to NHDF. Briefly: Induction of adipogenesis in NHDF assessed as reduction in fibroblast differentiation into matured adipocytes at 2 uM administered on day 3 of differentiation 1 and day 5 of differentiation 2 followed by media refreshment at 2 days interval up to 13 days and measured on day 14 by Oil red O staining based light microscopic analysis. Type of series: cell-based. Conditions: human. An outline of the steps:
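Primary human fibroblasts (NHDF) were differentiated to mature adipocytes and treated with ligand or DMSO; the test compound was used at 0.2, 2 and 20 µM and the reference at 2 µM. Lipid accumulation was read by Oil Red O staining, with four replicates.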

SMILES strings stand for the structures. Active and inactive are the calls of the source. No cut-off for these calls is given here.

In the case of `CN(CCOc1ccc(CC2SC(=O)NC2=O)cc1)c1ccccn1` (centres undefined) [ROSIGLITAZONE], the EC50 in series [1] came out at 121 nM; in series [2], 116 nM. Further, the outcome in series [3] was Active. Moreover, in the series on NHDF, the Activity entry is reported as “Toxic”.

By EC50 is commonly meant the concentration that produces a half-maximal response.
